Screening data deposited in PubChem by Broad Institute.
Shown are actives, neighbours in structure and some others; about 1.7% of the full set was active somewhere.
CAL PDZ FP-1: untagged CAL PDZ binding inhibitors, primary screen, biochemical, fluorescence polarization, HTS | inhibition, % at 24.9 µM | Golgi-associated PDZ and coiled-coil motif-containing protein (Homo sapiens), Q9HD26 | AID 602252, 2012 | purified CAL PDZ, TMR-peptide fluorescence polarization, 1 h | 300,000 compounds, 0.92% hits;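 active = mean inhibition of at least 30% with at least half of replicates also reaching 30%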
PGC1a acetyl inh: inhibitors of PGC1a acetylation signal, primary screen, cell-based, U2OS, AlphaScreen, inhibitor mode | AlphaScreen anti-acetyl-lysine; with virally co-expressed GCN5 acetyltransferase | inhibition, % at 15.6 µM | 350,000 compounds, 0.17% hits | AID 651687, 2012;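 active = every replicate shows inhibition of at least 40%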
miR122 inh: miR-122 Renilla sensor signal increase in Huh7, primary screen, miR-122 inhibitor project, cell-based, single point, plate reader; Huh7 miR-122 Renilla luciferase sensor, 48 h; neutral wells = 0, positive control = 100; activation (reporter increase), % at 12.5 µM; 340,000 compounds, 0.3% hits;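 active = mean replicate activation score at least 90 and every replicate individually at or above 90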;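 also: higher luciferase means less miR-122 activity so hits act as miR-122 inhibitors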
CAL PDZ FP-2: CAL PDZ peptide-binding inhibitors, primary screen, biochemical, fluorescence polarization, Cer-tagged CAL PDZ, HTS | purified CAL PDZ, TMR-peptide fluorescence polarization, 1 h | inhibition, % at 20 µM | 330,000 compounds, 0.02% hits | AID 504414, 2011;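 active = highest replicate inhibition of at least 40%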
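System: tagged CAL PDZ domain. Schedule: 1 h room-temperature incubation prior to read. Signal: fluorescence polarization (mP). Measure: percent inhibition from loss of millipolarization.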
CFTR F508del cor: F508del CFTR correction, initial screen, CFBE line, single point; CFBE cells, YFP halide quenching; stimulated with forskolin plus potentiator P3; % fluorescence drop versus neutral controls; activity (quench increase), % at 7.58 µM; 350,000 compounds, 0.36% hits;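 active = mean added fluorescence quench of at least 8% versus neutral control, with both replicates also reaching 8%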;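 also: cells transiently co-express mutant CFTR-F508del with the halide-sensitive YFP; corrector assay measuring rescue of mutant channel to the surface after 24 h compound exposure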
ARNT TACC3 PPI: disruptors of ARNT/TACC3 protein interaction, primary screen, biochemical, AlphaScreen, single concentration; inhibition, % at 9.99 µM; Transforming acidic coiled-coil-containing protein 3 (Homo sapiens), Q9Y6A5; AlphaScreen His-ARNT PAS-B/GST-TACC3 binding, luminescence; TACC3 fragment carries E629A point mutation; 390,000 compounds, 0.66% hits;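 active = mean inhibition of replicates at least 50% and at least half of replicates each reaching 50%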
Numbers stand for hits.

COc1ccc(N2CCN(CCCNC(=O)C(=O)c3c[nH]c4ccccc34)CC2)cc1 was read as CAL PDZ FP-1 inactive, PGC1a acetyl inh inactive, miR122 inh inactive, CAL PDZ FP-2 inactive, CFTR F508del cor inactive and ARNT TACC3 PPI 48.0.
CCNC(=O)[C@H]1[C@H](CO)[C@H]2Cn3c(ccc(C4=CCCC4)c3=O)[C@@H]1N2C(=O)C1CC1 was read as PGC1a acetyl inh inactive, miR122 inh inactive, CFTR F508del cor inactive and ARNT TACC3 PPI inactive.
For Cc1nc(N/N=C/c2ccc(O)cc2O)cc(N2CCOCC2)n1 the results were CAL PDZ FP-1 inactive, PGC1a acetyl inh inactive, miR122 inh inactive, CAL PDZ FP-2 inactive, CFTR F508del cor inactive and ARNT TACC3 PPI 65.
Screening CCOC(=O)/C(C#N)=N/Nc1c(C)n(C)n(-c2ccccc2)c1=O returned CAL PDZ FP-1 inactive, PGC1a acetyl inh inactive, miR122 inh inactive, CAL PDZ FP-2 inactive and CFTR F508del cor inactive.
Screening Cc1cc(C)c2c3c(sc2n1)C(=O)N(c1ccccc1C)CC(=O)N3 returned CAL PDZ FP-1 73.9, CAL PDZ FP-2 inactive, CFTR F508del cor inactive and ARNT TACC3 PPI inactive.
`C[C@H](CO)N1C[C@H](C)[C@@H](CN(C)Cc2ccc(C(=O)O)cc2)Oc2ccc(NS(=O)(=O)c3ccc(F)cc3)cc2C1=O` gave PGC1a acetyl inh inactive, miR122 inh inactive, CFTR F508del cor inactive and ARNT TACC3 PPI inactive.
Screening COc1cccc(CNS(=O)(=O)c2ccc3c(c2)CC(C)N3C(=O)C2CC2)c1 (stereo not given) returned CAL PDZ FP-1 inactive, PGC1a acetyl inh inactive, miR122 inh inactive, CAL PDZ FP-2 inactive, CFTR F508del cor inactive and ARNT TACC3 PPI inactive.
For CCOC(=O)c1c(S(=O)(=O)NCc2cccs2)c(C)n(C)c1C the results were CAL PDZ FP-1 inactive, PGC1a acetyl inh inactive, miR122 inh inactive, CAL PDZ FP-2 inactive, CFTR F508del cor inactive and ARNT TACC3 PPI inactive.
Screening CCOC(=O)C1=Nc2cccc3c(O)ccc1c23 returned CFTR F508del cor inactive.
Screening C[C@H](CO)N1C[C@H](C)[C@@H](CN(C)C(=O)NC2CCCCC2)Oc2ccc(NC(=O)Cn3cnnn3)cc2CC1=O returned PGC1a acetyl inh inactive, miR122 inh inactive, CFTR F508del cor inactive and ARNT TACC3 PPI inactive.
CCOC(=O)c1cccc(NC(=O)CCS(=O)(=O)c2cccs2)c1 was read as CAL PDZ FP-1 inactive, PGC1a acetyl inh inactive, miR122 inh inactive and ARNT TACC3 PPI inactive.
Cc1nn(C)c(C)c1S(=O)(=O)NCc1cccs1 was read as PGC1a acetyl inh inactive, miR122 inh 109, CAL PDZ FP-2 inactive and ARNT TACC3 PPI inactive.
Screening COc1ccc(C)cc1S(=O)(=O)Nc1cc2c3c(c1)CCN3C(=O)CC2 returned CAL PDZ FP-1 inactive, PGC1a acetyl inh inactive, miR122 inh inactive, CAL PDZ FP-2 inactive, CFTR F508del cor inactive and ARNT TACC3 PPI inactive.
`O=C(C[C@H]1C[C@@H]2c3cc(NC(=O)Nc4ccc(C(F)(F)F)cc4)ccc3O[C@@H]2[C@@H](CO)O1)NCCc1ccccc1` gave PGC1a acetyl inh inactive, miR122 inh inactive, CFTR F508del cor inactive and ARNT TACC3 PPI inactive.
Screening CCCNC(=O)Nc1ccc2c(c1)C(=O)N(C)[C@H]1CC[C@H](CC(=O)O)O[C@H]1CO2 returned PGC1a acetyl inh inactive, miR122 inh inactive, CFTR F508del cor inactive and ARNT TACC3 PPI inactive.
Screening CNC(=O)CC1C(=O)N(c2ccc(F)cc2)C(=S)N1NC(=O)c1ccc(Cl)cc1 (stereo not given) returned CAL PDZ FP-1 inactive, PGC1a acetyl inh inactive, CAL PDZ FP-2 inactive, CFTR F508del cor 8.0 and ARNT TACC3 PPI inactive.
`COc1cc(C(=O)c2ccc3c(c2)OCO3)cc(OC)c1OC` gave CAL PDZ FP-1 inactive, PGC1a acetyl inh inactive, miR122 inh inactive, CAL PDZ FP-2 inactive, CFTR F508del cor inactive and ARNT TACC3 PPI inactive.
For COc1ccc(S(=O)(=O)N2CCCCCC2)cc1NC(C)C(=O)Nc1ccc(NC(C)=O)cc1 (stereo not given) the results were CAL PDZ FP-1 48, PGC1a acetyl inh inactive, miR122 inh inactive, CAL PDZ FP-2 inactive and CFTR F508del cor inactive.
Screening COc1ccccc1Nc1nc(-c2sc(NC(=O)C(C)(C)C)nc2C)cs1 returned CAL PDZ FP-1 inactive, PGC1a acetyl inh inactive, miR122 inh inactive, CAL PDZ FP-2 inactive and CFTR F508del cor 14.
Screening Cc1cccc(NC(=O)CCC(=O)N/N=C/c2ccc(O)cc2O)c1 returned CAL PDZ FP-1 inactive, PGC1a acetyl inh inactive, miR122 inh inactive, CFTR F508del cor inactive and ARNT TACC3 PPI 60.2.
`Cc1ccn2c(C(=O)NN=C3CCCCCCC3)c(C)nc2c1` gave CAL PDZ FP-1 inactive, PGC1a acetyl inh inactive, CAL PDZ FP-2 inactive, CFTR F508del cor inactive and ARNT TACC3 PPI inactive.
Screening O=c1oc2cc(O)c(Cl)cc2c2ccccc12 returned CAL PDZ FP-1 inactive, PGC1a acetyl inh inactive, miR122 inh inactive, CAL PDZ FP-2 inactive and ARNT TACC3 PPI inactive.
`CC(=O)N1c2ccc(S(=O)(=O)N3CCC(C(=O)Nc4cc(C)ccn4)CC3)cc2CC1C` (stereo not given) gave CAL PDZ FP-1 67.3, PGC1a acetyl inh inactive, miR122 inh inactive, CAL PDZ FP-2 inactive, CFTR F508del cor inactive and ARNT TACC3 PPI inactive.
Screening COc1ccc(CC(=O)NNC(=O)c2ccccn2)cc1 returned CAL PDZ FP-1 inactive, PGC1a acetyl inh inactive, miR122 inh inactive, CAL PDZ FP-2 inactive, CFTR F508del cor inactive and ARNT TACC3 PPI 48.1.
`CC(Oc1ccccc1)C(=O)N=Nc1c(O)[nH]c2ccc([N+](=O)[O-])cc12` (stereo not given) gave CAL PDZ FP-1 inactive, PGC1a acetyl inh inactive, miR122 inh 232, CAL PDZ FP-2 inactive, CFTR F508del cor inactive and ARNT TACC3 PPI inactive.
Cc1noc(C)c1NC(=O)Nc1ccc2c(c1)C(=O)N([C@H](C)CO)C[C@H](C)[C@H](CN(C)C(=O)Nc1ccc3c(c1)OCO3)OCCCC[C@H](C)O2 was read as PGC1a acetyl inh inactive, miR122 inh inactive, CFTR F508del cor inactive and ARNT TACC3 PPI inactive.
Screening O=C(c1cnn(C(=O)CN2CCCC2=O)c1)c1ccccc1O returned CAL PDZ FP-1 93.1, CAL PDZ FP-2 inactive, CFTR F508del cor inactive and ARNT TACC3 PPI inactive.
COc1cccc(CN2CCC3(CC2)CN(C(=O)C2CC2)[C@H](CO)c2[nH]c4cc(OC)ccc4c23)c1 was read as PGC1a acetyl inh inactive and CFTR F508del cor inactive.
For COc1ccc(S(=O)(=O)N2N=C(C)Oc3ccccc3C2=O)cc1 the results were CAL PDZ FP-1 inactive, PGC1a acetyl inh inactive, miR122 inh 123 and CAL PDZ FP-2 inactive.
